Results: paper PMC10693281 (International Journal of Nanomedicine, 2023)

What was measured:
[1] = Pharmacokinetic study, single i.v. injection; assay type: in vivo, Wistar rats; conditions: male, Wistar, rat, plasma, iv, 10 mg/kg
[2] = test system: IL-2, IL-6, IL-1β, caspase-9; experiment: Proinflammatory cytokines and caspase-9 by ELISA; assay type: in vivo, Wistar rats; conditions: DEN-induced rats
How it was run: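 IL-2, IL-6, IL-1β and caspase-9 were measured in hepatic tissue of DEN-induced HCC rats using commercial ELISA kits per manufacturer's instructions.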

[3] = In-vitro drug release, dialysis bag diffusion method; assay type: physicochemical; conditions: PBS pH 7.4
How it was run: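 Dialysis bag (MW 12,500 Da, ~2.4 nm pores), pre-soaked 24 h in pH 7.4 PBS, filled with 2 mL drug-loaded lipid-carrier dispersion and sealed. Suspended in 100 mL pH 7.4 PBS at 37 ± 1°C under sink conditions, agitated at 100 rpm for 48 h.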

AUC(0-inf) [1]: 41100 ± 13200 ng·h/mL
AUC(0-t) [1]: 33300 ± 9550 ng·h/mL
Cmax [1]: 7820 ± 1140 ng/mL
MRT inf [1]: 12.2 ± 2 h
half-life [1]: 7.66 ± 1.7 h
GF release ([3]; 48 hours): 95.63 ± 4.04%
GF released ([3]; within 4 hours): approximately 80%
SMILES: COc1cc2ncnc(Nc3ccc(F)c(Cl)c3)c2cc1OCCCN1CCOCC1 [Gefitinib]
caspase 9 levels [2]: increased significantly
